Compound activity deposited in PubChem by several laboratories.
SMARCA2 activ – activators of SMARCA2 function. MG213 cells, MMTV-luciferase reporter, dexamethasone, overnight. activation, % at 9.1 µM. hit rate 1% among 370,000. AID 652017; in the data active means activation above about 7.8%
ATG4B inh – blocks human ATG4B protease cleavage of LC3 substrate | Q9Y4P1 | ATG4B cleavage of LC3-PLA2, NBD-HPC fluorescence, 1 h | inhibition, % at 8.33 µM | hit rate 0.51% among 340,000; in the data active means inhibition above about 40%
MC4R ag barr – human MC4R agonism via beta-arrestin; P32245; U2OS MC4R beta-arrestin complementation, luminescence; percent of melanotan II response, DMSO zero; activation, % at 8.9 µM; hit rate 0.98% among 360,000; AID 540308;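 active means activation above a per-plate cutoff, the mean activation of sample wells on that plate plus 3 SD, cut at about 8% in these data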
MPTP inh – permeability transition pore inhibition | isolated mouse mitochondria, Ca2+ swelling absorbance, 30 min | inhibition, % at 10 µM | hit rate 1.4% among 360,000 | AID 602449;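 active means inhibition of 50% or more, scaled per plate between neutral and stimulator controls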
MC4R antag cAMP – blocks human MC4R cAMP signaling; MC4R-expressing cells, MTII-stimulated cAMP, LANCE TR-FRET; inhibition, % at 6.5 µM; hit rate 0.48% among 360,000; AID 540295;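 active means inhibition above its plate's cutoff, the mean of tested wells on that plate plus 3 SD, cut at about 29% in these data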
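system = U2OS cells with stable human MC4R expression | also added = Melanotan II challenge after compound preincubation | dosing = one concentration, 6.5 µM nominal | incubation = compound 30 min, challenge 1 h, detection 1 h | measured by = TR-FRET with Eu-cAMP and labeled anti-cAMP, 671 nm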
MC4R barr ag – human MC4R beta-arrestin agonism confirmation; activation, % at 8.9 µM; shares compounds with MC4R ag barr; U2OS MC4R beta-arrestin recruitment, luminescence; scaled DMSO 0%, Melanotan II 100%; hit rate 31% among 2,400;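 active means mean activation across replicates above the hit cutoff set in the earlier primary screen, cut at about 8% in these data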
MOR DOR agonist – OPRM1-OPRD1 heterodimer agonism counter-screen; activation, % at 9.2 µM; hit rate 5.8% among 2,400; U2OS PathHunter beta-arrestin, beta-gal luminescence; percent of deltorphin B response, DMSO zero; shares compounds with MC4R ag barr; AID 602194;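 active means mean activation across replicates exceeds the hit threshold derived in the earlier primary screen, cut at about 18% in these data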
Numbers stand for hits; n = inactive; x = no result given. Shown are actives, neighbours in structure and some others; about 4.1% of the full set was active somewhere.

SMILES	SMARCA2 activ	ATG4B inh	MC4R ag barr	MPTP inh	MC4R antag cAMP	MC4R barr ag	MOR DOR agonist
O=C(CNC(=S)NC(=O)c1cccc([N+](=O)[O-])c1)c1ccccc1	n	n	11.0	n	n	n	n
O=C(c1cccc(F)c1F)N1CCCC(c2nc(-c3cccs3)no2)C1 (centres undefined)	n	x	x	x	x	x	x
O=c1cc(Nc2ccc3c(c2)OCCO3)[nH]c(=O)n1C1CCCCC1	n	n	n	n	n	x	x
COc1cc(/C=N/Nc2ccccc2[N+](=O)[O-])cc(OC)c1O	n	n	10.0	n	n	n	n
O=[N+]([O-])c1ccc(N=Nc2c(O)[nH]c3ccc(F)cc23)cc1	n	n	18	n	n	10	n
COc1ccc(-n2c(COc3ccccc3)nnc2SCc2nc3ccccc3[nH]2)cc1	n	x	x	x	x	x	x
Cc1nc(C)c(NC(=O)N2CCc3ccccc32)cc1NC(=O)N1CCc2ccccc21	n	n	25	n	n	n	n
O=C(NC1CCCCC1)C(c1cccs1)N(C(=O)C(F)(F)F)c1ccccc1 (centres undefined)	n	n	27	n	n	n	n
CN(C)C(=O)c1cccc(-c2cnc3c(NC=O)cc(-c4ccccc4F)cn23)c1	n	x	9.8	n	n	11	n
COc1ccc(Cl)cc1NC(=S)Nc1cccc(C)c1	n	n	n	n	n	x	x
O=C(COC(=O)c1cccc(S(=O)(=O)N2CCCCCC2)c1)NCc1ccc(Cl)cc1	n	n	9.8	n	n	n	n
Cc1ccc(/C=N/NC(=O)C(O)c2ccccc2)o1 (centres undefined)	n	n	n	n	n	x	x
COc1ccc(C/C(N)=N/OC(=O)c2ccc(Cl)cc2)cc1	n	n	n	n	n	x	x
O=C(COC(=O)c1ccc(S(=O)(=O)N2CCCCC2)cc1)Nc1ccccc1Cl	n	n	23.2	n	n	n	n
Cc1ccc(CN2CCCCC(NC(=O)c3ccc(COc4ccccc4)cc3)C2=O)cc1 (centres undefined)	n	x	x	x	x	x	x
CCc1ccc(NC(=O)CSc2nnc(-c3n[nH]c4ccccc34)n2-c2ccccc2)cc1	n	n	10.0	n	n	n	n
COc1ccc(-n2nnnc2SCC(N)=O)cc1	n	n	n	n	n	x	x
CCOc1ccc(CN2CCN(Cc3[nH]c4ccccc4c3C)CC2CCO)cc1 (centres undefined)	n	n	12	n	n	n	22
NC(=O)c1ccc(-c2ccc(Br)cc2)o1	n	n	n	n	n	x	x
CCCCCCn1c(=O)n2n(c1=O)[C@@H]1CN(S(=O)(=O)c3ccc(C)cc3)C[C@]1(O)[C@@H](OC(=O)NCc1ccccc1)C2	n	x	10	n	n	8.5	n
COc1ccc(-c2ccc3c(n2)CCCN3S(=O)(=O)c2ccc(C#N)cc2)cc1	n	x	x	x	x	x	x
C#CCn1c(=NC(=O)c2cc(-c3cccs3)nc3ccccc23)sc2cc(S(N)(=O)=O)ccc21	n	n	20	n	n	10	n
Cc1ccc(CN2CC(C(=O)Nc3ccncc3)CC2=O)cc1 (centres undefined)	n	n	n	n	n	x	x
COc1ccc(S[C@]2(C(=O)N3CCOCC3)CC(=O)N[C@@H]2c2ccc(OC)cc2)cc1	n	x	x	x	x	x	x
CSc1nc(SC(C)C(=O)O)c2c3c(sc2n1)COC(C)(C)C3 (centres undefined)	n	n	n	n	n	x	x
SMILES	SMARCA2 activ	ATG4B inh	MC4R ag barr	MPTP inh	MC4R antag cAMP	MC4R barr ag	MOR DOR agonist
COc1cc(C(=O)OCC(=O)NCc2ccc(F)cc2)cc(NC(=O)c2cccs2)c1OC	n	n	9.7	n	n	n	n
CC(=O)Nc1ccc(NC(=O)C(C)OC(=O)c2ccccc2NS(=O)(=O)c2cccs2)cc1 (centres undefined)	n	n	n	n	n	x	x
CCc1ccc(OCCNc2cc(N3CCNC(C)C3)ccc2[N+](=O)[O-])cc1 (centres undefined)	n	n	11	n	n	23	n
COc1ccc(C(C#N)N2N=C(C)CC2c2ccccc2)cc1OC (centres undefined)	n	n	n	n	n	x	x
O=C(Cc1cn(Cc2ccccc2)c2ccccc12)Nc1ccc(Nc2cccnc2)c(Br)c1	n	x	x	x	x	x	x
Nc1c(-c2ccccn2)cnn1-c1nc(-c2ccc(F)cc2)cs1	n	n	9.7	n	n	n	n
CCOC(=O)c1cnc2ccccc2c1NCCO	n	n	n	n	n	x	x
